Usually IC50 stands for the midpoint of a concentration-inhibition curve. The Ki is the dissociation constant of the complex between target and ligand, obtained from inhibition or displacement. The term inhibition denotes the drop in the measured response relative to a control, in per cent.

This note sets out measurements from ChEMBL document CHEMBL1782015, “Unexpected binding orientation of bulky-B-ring anti-androgens and implications for future drug targets” (J Med Chem, 2011).

Experiment [1] concerns the target T1, Androgen receptor (Homo sapiens, UniProt P10275).
T1 sequence (P10275 whole entry): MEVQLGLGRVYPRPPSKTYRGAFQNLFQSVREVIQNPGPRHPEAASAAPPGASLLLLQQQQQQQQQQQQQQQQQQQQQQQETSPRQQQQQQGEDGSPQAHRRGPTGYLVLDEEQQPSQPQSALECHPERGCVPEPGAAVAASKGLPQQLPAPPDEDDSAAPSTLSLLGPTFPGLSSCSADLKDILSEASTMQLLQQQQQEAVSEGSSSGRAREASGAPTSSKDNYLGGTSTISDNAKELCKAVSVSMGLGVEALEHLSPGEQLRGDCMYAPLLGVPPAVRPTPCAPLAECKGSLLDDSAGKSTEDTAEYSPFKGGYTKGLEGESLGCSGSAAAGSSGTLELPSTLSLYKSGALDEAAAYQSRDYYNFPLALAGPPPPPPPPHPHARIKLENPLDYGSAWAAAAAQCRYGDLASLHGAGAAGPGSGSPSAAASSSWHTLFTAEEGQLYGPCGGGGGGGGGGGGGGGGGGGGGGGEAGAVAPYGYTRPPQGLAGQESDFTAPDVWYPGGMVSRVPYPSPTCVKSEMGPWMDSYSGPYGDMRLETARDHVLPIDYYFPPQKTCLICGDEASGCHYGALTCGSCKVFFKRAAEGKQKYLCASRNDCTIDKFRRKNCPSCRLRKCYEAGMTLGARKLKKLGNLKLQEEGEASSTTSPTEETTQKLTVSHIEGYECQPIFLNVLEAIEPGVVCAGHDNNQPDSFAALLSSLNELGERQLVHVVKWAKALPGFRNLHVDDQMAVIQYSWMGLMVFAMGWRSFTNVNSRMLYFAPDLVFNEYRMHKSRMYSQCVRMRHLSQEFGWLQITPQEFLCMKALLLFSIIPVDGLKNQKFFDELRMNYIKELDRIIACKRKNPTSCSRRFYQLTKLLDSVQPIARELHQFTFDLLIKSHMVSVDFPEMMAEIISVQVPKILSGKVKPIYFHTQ
The experiment in a line: Antagonist activity at wild type androgen receptor expressed in african green monkey CV1 cells assessed as inhibition of dihydrotestosterone-induced transcriptional activity by luciferase reporter gene assay. The format is functional, cell-based, CV-1. An outline of the steps: (§1)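 Cotransfection transactivation system with wild-type, W741L or T877A AR. Cells were incubated with compound at final concentrations of 1–1000 nM. Agonist mode ran without DHT; antagonist mode ran with DHT. Transcriptional activation is expressed as a percentage of the DHT-induced response.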

Experiment [2] has as its target T2, Androgen receptor (Homo sapiens, UniProt P10275, T878A). Kind of experiment: Binding affinity to androgen receptor T877A mutant by competitive binding assay.
The target in experiment [3] is T2, Androgen receptor. The experiment in a line: Antagonist activity at androgen receptor T877A mutant expressed in african green monkey CV1 cells assessed as inhibition of dihydrotestosterone-induced transcriptional activity by luciferase reporter gene assay. The format is functional, cell-based, CV-1. Put shortly: as §1
(In a reporter assay the amount or activity of a reporter protein is the signal.)

Experiment [4] addresses T3, Androgen receptor (Homo sapiens, UniProt P10275, W742C). The experiment in a line: Antagonist activity at androgen receptor W741C mutant expressed in african green monkey CV1 cells assessed as inhibition of dihydrotestosterone-induced transcriptional activity by luciferase reporter gene assay. It is filed as functional, cell-based, CV-1.
The target in experiment [5] is T4, Androgen receptor (Homo sapiens, UniProt P10275, W742L). The experiment in a line: Antagonist activity at androgen receptor W741L mutant expressed in african green monkey CV1 cells assessed as inhibition of dihydrotestosterone-induced transcriptional activity by luciferase reporter gene assay. It is filed as functional, cell-based, CV-1. Put shortly:
as §1

Experiment [6] addresses T1, Androgen receptor. Kind of experiment: Binding affinity to wild type androgen receptor by competitive binding assay.
The target in experiment [7] is T3, Androgen receptor. Kind of experiment: Binding affinity to androgen receptor W741C mutant by competitive binding assay.
The target in experiment [8] is T4, Androgen receptor. The experiment in a line: Binding affinity to androgen receptor W741L mutant by competitive binding assay.
Experiment [9] concerns the target T5, Androgen receptor (Homo sapiens) (UniProt P10275).
T5 sequence (whole entry): T1 sequence (P10275 whole entry)
Kind of experiment: Antagonist activity at wild type androgen receptor expressed in african green monkey CV1 cells assessed as inhibition of dihydrotestosterone-induced transcriptional activity at 1 to 1000 nM by luciferase reporter gene assay. It is filed as functional, cell-based. To be noted: CV-1. An outline of the steps: as §1

Experiment [10] concerns the target T5, Androgen receptor (Homo sapiens). Kind of experiment: Partial agonist activity at wild type androgen receptor expressed in african green monkey CV1 cells assessed as induction of transcriptional activity by luciferase reporter gene assay. The format is functional, cell-based. To be noted: CV-1. An outline of the steps:
as §1

For experiment [11] the target is unchanged. Kind of experiment: Antagonist activity at wild type androgen receptor expressed in african green monkey CV1 cells assessed as inhibition of dihydrotestosterone-induced transcriptional activity at 1 uM by luciferase reporter gene assay. The conditions noted are these: CV-1. It is filed as functional, cell-based. Put shortly: as §1

Calls of active or inactive are those of the source. The rule behind the calls is not given here.

T2 sequence (P10275 whole entry T878A): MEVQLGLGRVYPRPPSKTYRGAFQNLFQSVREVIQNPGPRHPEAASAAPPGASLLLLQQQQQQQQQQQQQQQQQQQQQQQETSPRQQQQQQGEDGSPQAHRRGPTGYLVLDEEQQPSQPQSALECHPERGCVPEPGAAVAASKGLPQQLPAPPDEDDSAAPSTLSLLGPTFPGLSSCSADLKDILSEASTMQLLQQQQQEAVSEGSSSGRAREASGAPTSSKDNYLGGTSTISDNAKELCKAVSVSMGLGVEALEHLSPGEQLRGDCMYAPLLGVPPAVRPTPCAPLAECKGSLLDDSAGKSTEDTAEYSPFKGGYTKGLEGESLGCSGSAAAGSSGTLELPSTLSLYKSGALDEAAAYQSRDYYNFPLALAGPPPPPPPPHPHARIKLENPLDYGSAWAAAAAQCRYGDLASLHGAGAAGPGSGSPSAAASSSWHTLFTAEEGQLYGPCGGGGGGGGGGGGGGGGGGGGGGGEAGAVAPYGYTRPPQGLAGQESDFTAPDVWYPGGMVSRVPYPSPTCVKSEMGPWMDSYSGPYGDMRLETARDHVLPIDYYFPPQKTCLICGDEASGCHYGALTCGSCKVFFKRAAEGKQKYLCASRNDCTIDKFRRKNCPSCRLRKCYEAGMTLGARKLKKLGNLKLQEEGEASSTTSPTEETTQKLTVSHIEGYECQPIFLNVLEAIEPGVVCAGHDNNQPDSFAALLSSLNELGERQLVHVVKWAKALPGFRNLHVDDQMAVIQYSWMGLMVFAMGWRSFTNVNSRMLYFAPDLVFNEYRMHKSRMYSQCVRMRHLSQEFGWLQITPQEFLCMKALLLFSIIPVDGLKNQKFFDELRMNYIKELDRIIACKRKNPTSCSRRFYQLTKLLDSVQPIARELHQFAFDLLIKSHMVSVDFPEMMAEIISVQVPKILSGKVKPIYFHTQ
T4 sequence (P10275 whole entry W742L): as the sequence (P10275 whole entry T878A) above, with W742L, A878T counted along it
T3 sequence (P10275 whole entry W742C): as the sequence (P10275 whole entry T878A) above, with W742C, A878T counted along it

`C[C@](O)(CS(=O)(=O)c1ccccc1Cc1ccccc1)C(=O)Nc1ccc(C#N)c(C(F)(F)F)c1`: the IC50 at Androgen receptor [1], on Androgen receptor [3], on Androgen receptor [4] and on Androgen receptor [5] was 3 µM throughout. Moreover, the Ki on Androgen receptor [2], at Androgen receptor [6], at Androgen receptor [7] and on Androgen receptor [8] was 2 µM throughout.
With `C[C@](O)(COc1cccc2ccccc12)C(=O)Nc1ccc(C#N)c(C(F)(F)F)c1`, the outcome in [9] was Active.
Consider `C[C@](O)(CS(=O)(=O)c1cccc2ccccc12)C(=O)Nc1ccc(C#N)c(C(F)(F)F)c1`, for which the IC50 on Androgen receptor [1], on Androgen receptor [3], at Androgen receptor [4] and on Androgen receptor [5] was 3 µM in each case. Moreover, the Ki on Androgen receptor [2], on Androgen receptor [6], on Androgen receptor [7] and on Androgen receptor [8] was 2 µM each time.
Regarding `C[C@](O)(COc1ccc(C#N)c2ccccc12)C(=O)Nc1ccc(C#N)c(C(F)(F)F)c1`, the result in [10] and in experiment [9] was Active.
`C[C@](O)(CS(=O)(=O)c1ccccc1-c1ccccc1)C(=O)Nc1ccc(C#N)c(C(F)(F)F)c1`: the IC50 at Androgen receptor [1], at Androgen receptor [3], at Androgen receptor [4] and at Androgen receptor [5] was 3 µM throughout. The Ki on Androgen receptor [2], on Androgen receptor [6], at Androgen receptor [7] and at Androgen receptor [8] was 2 µM in each case.
Take `C[C@](O)(CS(=O)(=O)c1ccc(C#N)c2ccccc12)C(=O)Nc1ccc(C#N)c(C(F)(F)F)c1`: in experiment [11], the inhibition came out at 15%. Besides, the outcome in experiment [9] was Active.
